Values joined by “and” are separate entries in the source; they are usually repeats but may differ in a detail not shown here. Equal values may be shown once. One block for each compound: values may come before it.
Key:
Mus musculus [1] = assay: Anticonvulsant activity after intraperitoneal injection into mice by using MES screen test after 0.5 hr; type: functional
Mus musculus [2] = assay: Anticonvulsant activity after intraperitoneal injection into mice measured in a maximal electroshock scree (MES) screen; type: functional
Mus musculus [3] = assay: Toxicity after intraperitoneal injection into mice by using toxicity screen test after 0.5 hr; type: organism-based; conditions: in vivo, ip
Summary of the method: (§1)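 Mice injected intraperitoneally at 30, 100 and 300 mg/kg and examined 0.5 and 4 h afterwards. Each entry is the minimum dose giving activity (MES protection, scPTZ protection, or rotorod failure for neurotoxicity) in half or more of the mice. Activity is called absent if nothing occurs at 300 mg/kg.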

Mus musculus [4] = assay: Compound was tested for toxicity after intraperitoneal injection into mice by using toxicity screen test after 4 hr; type: organism-based; conditions: in vivo, ip; summary of the method: as §1
Rattus norvegicus [5] = assay: Compound was tested for anticonvulsant activity after Oral Administration into Rats by using MES screen test after 0.25h,dose 12.5 mg/kg; No activity was demonstarted; type: functional, organism-based; design: dose 12.5 mg/kg
Summary of the method: (§2)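 Rats received the compound orally. […] Rats were tested in the MES screen at 0.25, 0.5, 1, 2 and 4 h. Each value is the number of rats protected out of 4. The test followed NINDS procedures.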

Rattus norvegicus [6] = assay: Compound was tested for anticonvulsant activity after Oral Administration into Rats by using MES screen test after 4h,dose 12.5 mg/kg; number of rats out of four which were protected; type: functional; summary of the method: as §2
Rattus norvegicus [7] = assay: Anticonvulsant activity after oral administration into rats; type: functional; design: concentration or dose not given beside the values
Rattus norvegicus [8] = assay: Compound was tested for anticonvulsant activity after Oral Administration into Rats by using MES screen test after 1h,dose 12.5 mg/kg; number of rats out of four which were protected; type: functional; summary of the method: as §2
Rattus norvegicus [9] = assay: Compound was tested for anticonvulsant activity after Oral Administration into rat by using MES screen test after 1 hr; type: functional
Summary of the method: (§3)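 Rats dosed orally, typically at 50 mg/kg first, then mostly 12.5 mg/kg (some compounds at 30 mg/kg), and tested by maximal electroshock. Four rats per compound, scored at 0.25, 0.5, 1, 2 and 4 h as the number of rats protected out of 4.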

[10] = Compound was tested for toxicity after oral administration in rat by using neurotoxicity screen test after 0.25-24 hr; type: organism-based; conditions: in vivo
Summary of the method: (§4)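 Rat neurotoxicity after oral dosing, observed at 0.25, 0.5, 1, 2, 4, 6, 8 and 24 h (8 h omitted for one compound).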

[11] = (§5) Protection index = TD50/ED50 (MES); type: ADME, organism-based; conditions: rat, in vivo; read-out: PI
Rattus norvegicus [12] = assay: Compound was tested for anticonvulsant activity after Oral Administration into Rats by using MES screen test after 2h,dose 12.5 mg/kg; number of rats out of four which were protected; type: functional; summary of the method: as §2
Mus musculus [13] = assay: Anticonvulsant activity after intraperitoneal injection into mice by using scPTZ screen after 0.5 hr; type: functional
Mus musculus [14] = assay: Compound was tested for anticonvulsant activity after intraperitoneal injection into mice by using MES screen test after 1 hr; type: functional; conditions: ip
Summary of the method: (§6)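 Quantitative intraperitoneal mouse testing in the MES, scPTZ or rotorod neurotoxicity screens at the peak time given for each compound (0.25–2 h). ED50 or TD50 reported in mg/kg with 95% CI and slope (SE).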

Mus musculus [15] = assay: Compound was tested for anticonvulsant activity after intraperitoneal injection into mice by using scPTZ screen test after 2 hr; type: functional; conditions: ip; summary of the method: as §6
[16] = Compound was tested for toxicity after intraperitoneal injection into mice by using neurotoxicity screen test after 2 hr; type: organism-based; conditions: mouse, in vivo, ip; summary of the method: as §6
Rattus norvegicus [17] = assay: Compound was tested for anticonvulsant activity after Oral Administration into rat by using MES screen test after 2 hr; type: functional; summary of the method: as §3
[18] = Compound was tested for toxicity after oral administration in rat by using neurotoxicity screen test after 4 hr; type: organism-based; conditions: in vivo; summary of the method: as §4
[19] = Protection index = TD50/ED50; type: ADME; conditions: read-out: PI
Rattus norvegicus [20] = organism: Rattus norvegicus; assay: as §5; type: ADME, organism-based; conditions: in vivo
Rattus norvegicus [21] = assay: Compound was tested for anticonvulsant activity after Oral Administration into Rats by using MES screen test after 4h,dose 50 mg/kg; number of rats out of four which were protected; type: functional; summary of the method: as §2
Rattus norvegicus [22] = assay: Compound was tested for anticonvulsant activity after Oral Administration into Rats by using MES screen test after 2h,dose 50 mg/kg; number of rats out of four which were protected; type: functional; summary of the method: as §2
Rattus norvegicus [23] = assay: Compound was tested for anticonvulsant activity after Oral Administration into Rats by using MES screen test after 0.25h,dose 50 mg/kg; number of rats out of four which were protected; type: functional; summary of the method: as §2
Rattus norvegicus [24] = assay: Compound was tested for anticonvulsant activity after Oral Administration into Rats by using MES screen test after 0.5h,dose 50 mg/kg; number of rats out of four which were protected; type: functional; summary of the method: as §2
Rattus norvegicus [25] = assay: Compound was tested for anticonvulsant activity after Oral Administration into Rats by using MES screen test after 1 hr, dose 50 mg/kg; number of rats out of four which were protected; type: functional; summary of the method: as §2
[26] = Partition coefficient (logP); type: physicochemical; conditions: octanol/water
Summary of the method: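 Partition between 1-octanol and buffer at pH 7.4, with solutions prepared in 1-octanol before buffer is added. Quantified by UV, using λmax and ε values measured in 1-octanol.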

Mus musculus [27] = assay: Compound was tested for anticonvulsant activity after intraperitoneal injection into mice by using scPTZ screen test after 0.25 hr; type: functional; conditions: ip; summary of the method: as §6
[28] = Compound was tested for toxicity after oral administration in rat by using neurotoxicity screen test after 2 hr; type: organism-based; conditions: in vivo; summary of the method: as §4
[29] = as §5; type: ADME; conditions: read-out: TI
[30] = Protection index = TD50/ED50 (MES); conditions: mouse, in vivo; read-out: PI
Rattus norvegicus [31] = assay: Compound was tested for anticonvulsant activity after Oral Administration into Rats by using MES screen test after 0.25h,dose 50 mg/kg; No activity was demonstarted; type: functional, organism-based; design: dose 50 mg/kg; summary of the method: as §2
Rattus norvegicus [32] = assay: Compound was tested for anticonvulsant activity after Oral Administration into Rats by using MES screen test after 0.5h,dose 50 mg/kg; No activity was demonstarted; type: functional, organism-based; design: dose 50 mg/kg; summary of the method: as §2
Rattus norvegicus [33] = assay: Compound was tested for anticonvulsant activity after Oral Administration into Rats by using MES screen test after 1h,dose 50 mg/kg; No activity was demonstarted; type: functional, organism-based; design: dose 50 mg/kg; summary of the method: as §2

Structure (SMILES): Cc1cccc(Oc2ccc(/C=N/NC(N)=O)cc2)c1
Dose (Mus musculus [1]): 30 mg/kg
Dose (Mus musculus [2]): 100 mg/kg
Dose (Mus musculus [3]): 100 mg/kg
Dose (Mus musculus [4]): 300 mg/kg
Activity (Rattus norvegicus [5]): No activity
Activity (Rattus norvegicus [6]): 2
Activity (Rattus norvegicus [7]): 4
Activity (Rattus norvegicus [8]): 4
ED50 (Rattus norvegicus [9]): 3.07 mg/kg
TD50 [10]: > 500 mg/kg
selectivity ratio [11]: > 163
Activity (Rattus norvegicus [12]): 3

Structure (SMILES): CC/C(=N/NC(N)=O)c1ccc(Oc2ccc(F)cc2)cc1
Dose (Mus musculus [1]): 30 mg/kg
Dose (Mus musculus [2]): 30 mg/kg
Dose (Mus musculus [13]): 100 mg/kg
Dose (Mus musculus [3]): 300 mg/kg
Dose (Mus musculus [4]): 100 mg/kg
ED50 (Mus musculus [14]): 5.46 mg/kg
ED50 (Mus musculus [15]): 12.8 mg/kg
TD50 at 2 h [16]: 35.3 mg/kg
Activity (Rattus norvegicus [5]): No activity
Activity (Rattus norvegicus [6]): 4
Activity (Rattus norvegicus [7]): 2
Activity (Rattus norvegicus [8]): 4
ED50 (Rattus norvegicus [17]): 4.25 mg/kg
TD50 at 4 h [18]: > 72 mg/kg
selectivity ratio [19]: 2.75
PI (Rattus norvegicus [20]): 6.45 and 16.9
Activity (Rattus norvegicus [12]): 4

Structure (SMILES): NC(=O)N/N=C/c1ccc(Oc2ccc(Br)cc2)cc1
Dose (Mus musculus [1]): 30 mg/kg
Dose (Mus musculus [2]): 30 mg/kg
Dose (Mus musculus [3]): 300 mg/kg
Dose (Mus musculus [4]): 30 mg/kg
Activity (Rattus norvegicus [21]): 4
Activity (Rattus norvegicus [22]): 4
Activity (Rattus norvegicus [23]): 1
Activity (Rattus norvegicus [24]): 4
Activity (Rattus norvegicus [25]): 4

logP [26]: 2.03
Structure (SMILES): C/C(=N/NC(N)=O)c1ccc(Oc2ccc(F)cc2)cc1
Dose (Mus musculus [1]): 30 mg/kg
Dose (Mus musculus [2]): 30 mg/kg
Dose (Mus musculus [13]): 100 mg/kg
Dose (Mus musculus [3]): 300 mg/kg
Dose (Mus musculus [4]): 100 mg/kg
ED50 (Mus musculus [14]): 11.6 mg/kg
ED50 (Mus musculus [27]): > 80 mg/kg
TD50 at 2 h [16]: 60.7 mg/kg
Activity (Rattus norvegicus [5]): No activity
Activity (Rattus norvegicus [6]): 4
Activity (Rattus norvegicus [7]): 4
Activity (Rattus norvegicus [8]): 4
ED50 (Rattus norvegicus [17]): 3.37 mg/kg
TD50 at 2 h [28]: 109 mg/kg
selectivity ratio [29]: 32.3
Activity (Rattus norvegicus [12]): 4
selectivity ratio [30]: 5.22

logP [26]: 1.92
Structure (SMILES): NC(=O)N/N=C/c1ccc(Oc2ccc(Oc3ccccc3)cc2)cc1
Dose (Mus musculus [2]): 300 mg/kg
Activity (Rattus norvegicus [21]): 1
Activity (Rattus norvegicus [22]): 1
Activity (Rattus norvegicus [31]): No activity
Activity (Rattus norvegicus [32]): No activity
Activity (Rattus norvegicus [33]): No activity

Source: ChEMBL document CHEMBL1129428 (J Med Chem, 1996)
